Laboratory results taken from ChEMBL document CHEMBL5096213 (Bioorg Med Chem, 2022).
pKd: −log10 of the molar value.

Legend:
[1] = test system: Mycobacterium tuberculosis; assay: Binding affinity to Mycobacterium tuberculosis PanD assessed as change in entropy by isothermal titration calorimetry
Summary of the method: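 Mtb PanD (100 μM) in 50 mM Tris pH 7.5 titrated with 2 mM ligand by ITC at 20 °C. Buffer-versus-compound control heats subtracted. Isotherm fitted by least squares to a single-site binding model, which yields the thermodynamic parameters.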

[2] = Binding affinity to Mycobacterium tuberculosis PanD assessed as dissociation constant by isothermal titration calorimetry
Summary of the method: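 ITC at 20 °C, 100 μM Mtb PanD titrated with 2 mM ligand, after desalting into 50 mM Tris pH 7.5. Buffer-versus-compound heats subtracted. KD obtained by least-squares fit of the binding isotherm to a single-site model.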

[3] = Cytotoxicity against African green monkey Vero cells assessed as cell viability at 1.5 mM incubated for 24 hrs by XTT assay; type: toxicity, cell-based; details: chlorocebus sabaeus, read-out: Activity
Summary of the method: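 Vero cells in EMEM with 10% FBS and penicillin/streptomycin were seeded at 500–1000 cells/well. They were dosed from DMSO stocks (final DMSO 0.5%) over 20 μM to 1.5 mM and incubated 24 h at 37 °C, 10% CO2. XTT was added 2 h before read-out at 450 nm, with 660 nm background. Viability was blank-subtracted and normalized to DMSO-only wells as 100%. Values are the mean of two technical replicates.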

Structure (SMILES) | TdeltaS [1] [kcal/mol] | pKd [2] | viability at 24 h, 1500 µM [3] [%]
O=C(O)c1cnccn1 [PYRAZINOIC ACID] | 3 |  | 
CCCNc1nccnc1C(=O)O | -5.7 | 5.15 | 50
CC(C)Nc1nccnc1C(=O)O |  | < 4.00 | 50
Nc1cnc(C(=O)O)cn1 | 0.6 | 4.43 | 50
O=C(O)c1nccnc1Nc1ccccc1 | -2.5 | 4.33 | 
O=C(O)c1nccnc1NCc1ccccc1 |  |  | 50
Nc1nccnc1C(=O)O | -0.7 | 4.40 | 50
